Experimental findings from ChEMBL document CHEMBL4382192, “Discovery of a potent dual ALK and EGFR T790M inhibitor” (Eur J Med Chem, 2017) are described below.

Each structure is given as a SMILES string.

Test [1] has as its target LIM domain kinase 1 (Homo sapiens) (UniProt P53667). The test is described as follows: Binding affinity to wild-type human full length LIMK1 (M1 to D647 residues) expressed in bacterial expression system assessed as residual binding level at 1 uM by Kinomescan method relative to control. In a few lines: (§1)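 Single-point kinome-wide KINOMEscan binding panel, test compound at 1 μM, run by the provider's standard protocol.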

The target in test [2] is Rhodopsin kinase GRK7 (Homo sapiens) (UniProt Q8WTQ7). The test can be described thus: Binding affinity to wild-type human full length GRK7 (M1 to L553 residues) expressed in mammalian expression system assessed as residual binding level at 1 uM by Kinomescan method relative to control. In a few lines: as §1
Test [3] relates to Epidermal growth factor receptor (Homo sapiens), P00533 [G719C]. The test can be described thus: Binding affinity to human partial length EGFR G719C mutant (R669 to V1011 residues) expressed in bacterial expression system assessed as residual binding level at 1 uM by Kinomescan method relative to control. In a few lines: (§2)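 Kinome-wide selectivity panel run by the KINOMEscan method, with the test compound at a single concentration of 1 μM. Wild-type and mutant kinases were profiled in the same screen.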

Test [4] deals with MAP/microtubule affinity-regulating kinase 4 (Homo sapiens) (UniProt Q96L34). The test can be described thus: Binding affinity to wild-type human partial length MARK4 (K29 to G340 residues) expressed in bacterial expression system assessed as residual binding level at 1 uM by Kinomescan method relative to control.
The target of test [5] is Dual specificity tyrosine-phosphorylation-regulated kinase 2 (Homo sapiens) (UniProt Q92630). The test can be described thus: Binding affinity to wild-type human full length DYRK2 (M1 to S528 residues) expressed in mammalian expression system assessed as residual binding level at 1 uM by Kinomescan method relative to control.
Test [6] concerns the target Casein kinase I isoform alpha-like (Homo sapiens) (UniProt Q8N752). The test can be described thus: Binding affinity to wild-type human full length CSNK1A1L (M1 to N337 residues) expressed in bacterial expression system assessed as residual binding level at 1 uM by Kinomescan method relative to control.
Test [7] concerns the target Calcium/calmodulin-dependent protein kinase kinase 1 (Homo sapiens) (UniProt Q8N5S9). The test can be described thus: Binding affinity to wild-type human partial length CAMKK1 (R65 to E414 residues) expressed in bacterial expression system assessed as residual binding level at 1 uM by Kinomescan method relative to control.
The target of test [8] is Bone morphogenetic protein receptor type-2 (Homo sapiens) (UniProt Q13873). The test can be described thus: Binding affinity to wild-type human partial length BMPR2 (R179 to Q526 residues) expressed in mammalian expression system assessed as residual binding level at 1 uM by Kinomescan method relative to control.
Test [9] has as its target Receptor-type tyrosine-protein kinase FLT3 (Homo sapiens) (UniProt P36888). The test can be described thus: Binding affinity to wild-type human partial length FLT3 (V592 to Y969 residues) expressed in bacterial expression system assessed as residual binding level at 1 uM by Kinomescan method relative to control.
The target of test [10] is SNF-related serine/threonine-protein kinase (Homo sapiens) (UniProt Q9NRH2). The test can be described thus: Binding affinity to wild-type human partial length SNRK (M1 to E339 residues) expressed in mammalian expression system assessed as residual binding level at 1 uM by Kinomescan method relative to control.
Test [11] concerns Tyrosine-protein kinase ABL1 (Homo sapiens), P00519 [M351T]. The test is described as follows: Binding affinity to human phosphorylated ABL1 M351T mutant (S229 to K512 residues) expressed in mammalian expression system assessed as residual binding level at 1 uM by Kinomescan method relative to control. In a few lines: as §2
Test [12] deals with Epidermal growth factor receptor (Homo sapiens), P00533 [L858R]. The test can be described thus: Binding affinity to human partial length EGFR L858R mutant (R669 to V1011 residues) expressed in bacterial expression system assessed as residual binding level at 1 uM by Kinomescan method relative to control. In a few lines: as §2
Test [13] has as its target Cyclin-dependent kinase 7 (Homo sapiens) (UniProt P50613). The test is described as follows: Binding affinity to wild-type human full length CDK7 (M1 to L344 residues) expressed in mammalian expression system assessed as residual binding level at 1 uM by Kinomescan method relative to control.
The target of test [14] is cAMP-dependent protein kinase catalytic subunit PRKX (Homo sapiens) (UniProt P51817). The test can be described thus: Binding affinity to wild-type human partial length PRKX (M1 to F358 residues) expressed in bacterial expression system assessed as residual binding level at 1 uM by Kinomescan method relative to control.
Test [15] concerns the target Ephrin type-A receptor 3 (Homo sapiens) (UniProt P29320). The test is described as follows: Binding affinity to wild-type human partial length EPHA3 (D604 to K889 residues) expressed in bacterial expression system assessed as residual binding level at 1 uM by Kinomescan method relative to control.
For test [16], the target named is TGF-beta receptor type-1 (Homo sapiens) (UniProt P36897). The test is described as follows: Binding affinity to wild-type human partial length TGFBR1 (D179 to M503 residues) expressed in bacterial expression system assessed as residual binding level at 1 uM by Kinomescan method relative to control.
Test [17] has as its target Fibroblast growth factor receptor 4 (Homo sapiens) (UniProt P22455). The test is described as follows: Binding affinity to wild-type human partial length FGFR4 (G402 to E713 residues) expressed in bacterial expression system assessed as residual binding level at 1 uM by Kinomescan method relative to control.
Test [18] has as its target Tyrosine-protein kinase Blk (Homo sapiens, UniProt P51451). The test is described as follows: Binding affinity to wild-type human partial length BLK (G211 to L503 residues) expressed in bacterial expression system assessed as residual binding level at 1 uM by Kinomescan method relative to control.
Test [19] deals with Proto-oncogene tyrosine-protein kinase receptor Ret (Homo sapiens), P07949 [V804L]. The test can be described thus: Binding affinity to human partial length RET V804L mutant (E713 to D1014 residues) expressed in bacterial expression system assessed as residual binding level at 1 uM by Kinomescan method relative to control. In a few lines: as §2
The target of test [20] is Mitogen-activated protein kinase kinase kinase 6 (Homo sapiens) (UniProt O95382). The test is described as follows: Binding affinity to wild-type human partial length ASK2 (M278 to R972 residues) expressed in mammalian expression system assessed as residual binding level at 1 uM by Kinomescan method relative to control.
The target in test [21] is Mitogen-activated protein kinase kinase kinase 13 (Homo sapiens) (UniProt O43283). The test is described as follows: Binding affinity to wild-type human full length LZK (M1 to W966 residues) expressed in mammalian expression system assessed as residual binding level at 1 uM by Kinomescan method relative to control. In a few lines:
as §1

The target of test [22] is cGMP-dependent protein kinase 2 (Homo sapiens) (UniProt Q13237). The test is described as follows: Binding affinity to wild-type human partial length PRKG2 (S422 to F762 residues) expressed in mammalian expression system assessed as residual binding level at 1 uM by Kinomescan method relative to control.
Test [23] addresses Mitogen-activated protein kinase kinase kinase 15 (Homo sapiens) (UniProt Q6ZN16). The test is described as follows: Binding affinity to wild-type human partial length MAP3K15 (T625 to L932 residues) expressed in mammalian expression system assessed as residual binding level at 1 uM by Kinomescan method relative to control.
Test [24] deals with Serine/threonine-protein kinase 17B (Homo sapiens) (UniProt O94768). The test can be described thus: Binding affinity to wild-type human full length DRAK2 (M1 to C372 residues) expressed in bacterial expression system assessed as residual binding level at 1 uM by Kinomescan method relative to control.

Mitogen-activated protein kinase kinase kinase 15 (Homo sapiens), sequence (Q6ZN16 whole entry, the tested form may be a part): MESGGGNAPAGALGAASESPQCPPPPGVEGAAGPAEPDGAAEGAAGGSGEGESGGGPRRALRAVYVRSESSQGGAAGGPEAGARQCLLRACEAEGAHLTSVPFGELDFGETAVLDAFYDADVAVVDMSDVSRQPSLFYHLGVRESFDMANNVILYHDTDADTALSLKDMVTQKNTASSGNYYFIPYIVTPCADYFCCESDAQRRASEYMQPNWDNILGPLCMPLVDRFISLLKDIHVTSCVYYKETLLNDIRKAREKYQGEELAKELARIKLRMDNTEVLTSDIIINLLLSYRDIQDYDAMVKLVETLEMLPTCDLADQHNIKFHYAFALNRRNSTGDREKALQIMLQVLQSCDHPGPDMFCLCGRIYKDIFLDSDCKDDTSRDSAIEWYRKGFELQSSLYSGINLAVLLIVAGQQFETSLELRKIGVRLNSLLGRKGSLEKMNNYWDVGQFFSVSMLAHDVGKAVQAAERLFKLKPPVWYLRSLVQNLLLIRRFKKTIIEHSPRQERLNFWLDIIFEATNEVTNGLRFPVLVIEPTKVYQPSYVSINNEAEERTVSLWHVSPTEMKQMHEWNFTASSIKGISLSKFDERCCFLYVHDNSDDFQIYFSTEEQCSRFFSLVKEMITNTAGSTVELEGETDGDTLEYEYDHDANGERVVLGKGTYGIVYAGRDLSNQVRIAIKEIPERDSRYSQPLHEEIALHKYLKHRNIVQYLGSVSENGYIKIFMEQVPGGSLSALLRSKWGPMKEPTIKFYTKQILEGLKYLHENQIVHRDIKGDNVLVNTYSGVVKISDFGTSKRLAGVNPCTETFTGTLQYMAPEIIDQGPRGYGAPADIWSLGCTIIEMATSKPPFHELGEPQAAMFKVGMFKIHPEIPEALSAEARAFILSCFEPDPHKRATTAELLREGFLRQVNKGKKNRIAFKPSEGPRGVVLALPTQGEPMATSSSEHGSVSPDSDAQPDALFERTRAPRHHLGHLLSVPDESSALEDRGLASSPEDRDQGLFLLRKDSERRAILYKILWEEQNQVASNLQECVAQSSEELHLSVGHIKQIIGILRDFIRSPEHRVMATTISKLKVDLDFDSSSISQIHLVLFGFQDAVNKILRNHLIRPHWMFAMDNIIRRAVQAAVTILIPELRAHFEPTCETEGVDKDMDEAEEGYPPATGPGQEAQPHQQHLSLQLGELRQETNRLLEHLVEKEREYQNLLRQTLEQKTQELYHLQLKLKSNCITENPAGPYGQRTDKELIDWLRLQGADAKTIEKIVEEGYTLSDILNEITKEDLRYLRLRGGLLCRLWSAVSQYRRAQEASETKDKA
Proto-oncogene tyrosine-protein kinase receptor Ret (Homo sapiens), P07949 [V804L], sequence (P07949 whole entry V804L, the tested form may be a part): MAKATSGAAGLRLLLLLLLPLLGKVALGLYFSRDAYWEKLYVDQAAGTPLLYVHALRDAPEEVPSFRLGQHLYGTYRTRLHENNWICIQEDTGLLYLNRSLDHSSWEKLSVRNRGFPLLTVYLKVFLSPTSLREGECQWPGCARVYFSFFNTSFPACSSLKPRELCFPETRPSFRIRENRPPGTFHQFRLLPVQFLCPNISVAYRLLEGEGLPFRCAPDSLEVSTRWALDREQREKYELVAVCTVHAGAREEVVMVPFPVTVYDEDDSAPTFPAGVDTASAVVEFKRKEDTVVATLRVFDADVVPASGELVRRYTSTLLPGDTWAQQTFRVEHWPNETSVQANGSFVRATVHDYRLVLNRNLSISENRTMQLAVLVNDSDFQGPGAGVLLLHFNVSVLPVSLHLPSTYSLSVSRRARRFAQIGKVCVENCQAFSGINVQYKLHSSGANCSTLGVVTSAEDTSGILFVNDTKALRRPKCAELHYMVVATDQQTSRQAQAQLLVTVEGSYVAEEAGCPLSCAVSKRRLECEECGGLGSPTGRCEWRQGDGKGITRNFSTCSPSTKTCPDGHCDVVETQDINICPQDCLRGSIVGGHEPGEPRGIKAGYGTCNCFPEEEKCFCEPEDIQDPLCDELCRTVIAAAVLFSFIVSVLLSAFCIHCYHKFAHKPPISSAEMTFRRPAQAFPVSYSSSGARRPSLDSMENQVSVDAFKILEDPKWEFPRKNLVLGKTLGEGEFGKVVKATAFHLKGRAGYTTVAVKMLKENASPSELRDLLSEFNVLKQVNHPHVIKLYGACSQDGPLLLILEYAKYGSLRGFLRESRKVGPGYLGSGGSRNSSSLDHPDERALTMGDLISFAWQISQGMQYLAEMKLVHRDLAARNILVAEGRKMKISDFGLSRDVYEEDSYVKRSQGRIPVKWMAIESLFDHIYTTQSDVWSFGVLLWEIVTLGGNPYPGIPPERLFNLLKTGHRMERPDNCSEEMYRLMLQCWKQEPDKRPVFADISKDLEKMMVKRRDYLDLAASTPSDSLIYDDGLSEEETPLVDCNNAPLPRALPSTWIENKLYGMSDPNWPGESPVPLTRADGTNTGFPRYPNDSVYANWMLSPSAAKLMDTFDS
Rhodopsin kinase GRK7 (Homo sapiens), sequence (Q8WTQ7 whole entry, the tested form may be a part): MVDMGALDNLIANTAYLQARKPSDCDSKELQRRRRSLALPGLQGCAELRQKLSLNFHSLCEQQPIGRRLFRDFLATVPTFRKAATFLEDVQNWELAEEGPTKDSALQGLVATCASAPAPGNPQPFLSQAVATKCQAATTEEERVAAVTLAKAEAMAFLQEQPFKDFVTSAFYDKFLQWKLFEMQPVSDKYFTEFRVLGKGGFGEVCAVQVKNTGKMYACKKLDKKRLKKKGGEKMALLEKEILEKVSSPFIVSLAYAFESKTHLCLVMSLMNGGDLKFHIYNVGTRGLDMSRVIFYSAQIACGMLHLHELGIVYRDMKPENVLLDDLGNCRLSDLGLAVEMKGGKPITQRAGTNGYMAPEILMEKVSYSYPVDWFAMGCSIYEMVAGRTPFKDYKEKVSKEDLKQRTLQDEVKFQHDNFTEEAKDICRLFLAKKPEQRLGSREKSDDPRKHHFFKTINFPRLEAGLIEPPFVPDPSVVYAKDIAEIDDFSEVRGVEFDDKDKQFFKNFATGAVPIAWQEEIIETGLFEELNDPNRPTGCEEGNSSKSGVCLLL
SNF-related serine/threonine-protein kinase (Homo sapiens), sequence (Q9NRH2 whole entry, the tested form may be a part): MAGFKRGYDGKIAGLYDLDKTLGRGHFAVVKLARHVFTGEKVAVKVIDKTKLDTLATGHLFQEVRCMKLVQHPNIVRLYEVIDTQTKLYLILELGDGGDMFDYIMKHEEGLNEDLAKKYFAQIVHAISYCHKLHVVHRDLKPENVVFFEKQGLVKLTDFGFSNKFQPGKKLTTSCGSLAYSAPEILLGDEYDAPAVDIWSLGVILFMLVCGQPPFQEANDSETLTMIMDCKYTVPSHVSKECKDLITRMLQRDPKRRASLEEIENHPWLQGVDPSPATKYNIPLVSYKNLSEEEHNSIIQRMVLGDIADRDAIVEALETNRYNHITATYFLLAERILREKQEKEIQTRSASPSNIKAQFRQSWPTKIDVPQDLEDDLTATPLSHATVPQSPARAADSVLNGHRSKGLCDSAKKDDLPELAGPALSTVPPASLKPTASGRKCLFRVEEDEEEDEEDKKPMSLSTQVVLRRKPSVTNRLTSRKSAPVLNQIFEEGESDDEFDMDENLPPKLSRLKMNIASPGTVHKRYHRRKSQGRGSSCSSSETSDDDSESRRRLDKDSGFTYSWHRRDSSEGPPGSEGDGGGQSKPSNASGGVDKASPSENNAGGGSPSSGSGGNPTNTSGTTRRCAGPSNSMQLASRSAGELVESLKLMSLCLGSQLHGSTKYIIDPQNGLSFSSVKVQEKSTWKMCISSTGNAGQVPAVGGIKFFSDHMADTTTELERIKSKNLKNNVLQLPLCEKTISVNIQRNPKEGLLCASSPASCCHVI
Bone morphogenetic protein receptor type-2 (Homo sapiens), sequence (Q13873 whole entry, the tested form may be a part): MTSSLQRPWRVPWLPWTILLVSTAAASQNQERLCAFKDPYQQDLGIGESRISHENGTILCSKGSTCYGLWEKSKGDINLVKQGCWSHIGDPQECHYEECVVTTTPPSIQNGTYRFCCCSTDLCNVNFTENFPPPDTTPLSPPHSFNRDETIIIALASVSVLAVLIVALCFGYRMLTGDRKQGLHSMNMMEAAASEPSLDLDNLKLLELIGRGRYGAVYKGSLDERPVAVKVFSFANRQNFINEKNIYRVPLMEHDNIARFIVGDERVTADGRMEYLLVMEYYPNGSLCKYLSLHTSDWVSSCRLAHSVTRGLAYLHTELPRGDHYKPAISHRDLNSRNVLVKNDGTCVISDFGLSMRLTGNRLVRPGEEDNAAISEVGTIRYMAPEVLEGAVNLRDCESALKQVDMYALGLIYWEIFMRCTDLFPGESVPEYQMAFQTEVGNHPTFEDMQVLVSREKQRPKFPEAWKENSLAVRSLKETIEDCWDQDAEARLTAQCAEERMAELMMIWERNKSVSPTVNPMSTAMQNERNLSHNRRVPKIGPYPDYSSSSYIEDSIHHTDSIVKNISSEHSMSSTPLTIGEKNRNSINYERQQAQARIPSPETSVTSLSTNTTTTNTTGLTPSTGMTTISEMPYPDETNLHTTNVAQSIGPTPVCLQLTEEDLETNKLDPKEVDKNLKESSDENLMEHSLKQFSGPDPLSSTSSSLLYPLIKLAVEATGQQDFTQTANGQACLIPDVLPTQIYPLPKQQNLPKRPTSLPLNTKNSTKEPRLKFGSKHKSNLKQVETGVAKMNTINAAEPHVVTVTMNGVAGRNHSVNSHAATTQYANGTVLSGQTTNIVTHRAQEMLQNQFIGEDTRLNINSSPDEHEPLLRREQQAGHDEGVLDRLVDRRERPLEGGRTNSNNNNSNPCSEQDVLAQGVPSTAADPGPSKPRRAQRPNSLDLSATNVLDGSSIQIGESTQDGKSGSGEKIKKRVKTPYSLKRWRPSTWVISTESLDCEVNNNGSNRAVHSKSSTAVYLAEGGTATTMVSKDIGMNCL

For the compound `C=CC(=O)Nc1cc(Nc2ncc(Cl)c(Nc3ccccc3S(=O)(=O)C(C)C)n2)c(OC)cc1N(C)CCN(C)C`, the Activity in test [1] was 87%; in test [2] it was 4.3%; in test [3], 0.95%; in [4], 6%; in [5] it was 100%; in [6], 86%. Further, the Activity came out at 2.8% in [7]; 95% in test [8]; 3.1% in [9]; 72% in test [10]; 9.5% in [11]; 0% in test [12]. Moreover, the Activity in test [13] came to 21%; in test [14] it was 100%; in test [15] it was 77%; in test [16], 18%; in test [17], 9.6%; in test [18] it was 0.05%. The Activity in [19] turned out to be 14%; in test [20], 21%; in test [21], 73%; in test [22] it was 79%; in test [23], 45%; in test [24], 100%.
